# Experimental data from different studies.
# Each line is one published result; the experiments were not run side by side.
# Target: Aurora kinase B (AURKB, Homo sapiens, UniProt Q96GD4)
# Effect on: enzyme activity
Compound,action,technique,concentration,remaining activity [%]
O=C1NC(=O)c2cc(Nc3ccc(F)cc3)c(Nc3ccc(F)cc3)cc21,inhibitor,,0.5 µM,99.7
CN1CCc2cc(Nc3ncc(C4CC4)c(NCCCNC(=O)C4CCC4)n3)ccc2C1,inhibitor,radiometric,1 µM,8
CC(C)(C)c1nc2c(s1)c1nc(N)ncc1c1ccc(NS(=O)(=O)c3c(F)cccc3F)c(F)c12,inhibitor,radiometric,1 µM,90
Cc1cnc(NC2CCOCC2)nc1-n1cnc(C(=O)NC(CN)c2cc(F)cc(Cl)c2)c1 (stereo not shown),inhibitor,radiometric,1 µM,84
CCCOc1ccc(OC)c(F)c1C(=O)c1ccc(C(=O)N[C@@H]2CNC[C@H]2NC(=O)c2ccc3[nH]ncc3c2)cc1,inhibitor,,10 µM,10
Cn1c(=O)n(-c2ccc(C(C)(C)C#N)cc2)c2c3cc(-c4cnc5ccccc5c4)ccc3ncc21,inhibitor,,10 µM,101
Cc1nn(CC(F)(F)F)cc1Nc1ncc(Br)c(NCc2ccc(S(N)(=O)=O)cc2)n1,inhibitor,radiometric,1 µM,87
O=C1Nc2ccc(Cl)cc2C1=Cc1cc(Cl)c(O)c(Cl)c1,,,0.5 µM,9.19
Nc1nc(Nc2ccccc2)sc1C(=O)c1c(F)cccc1F,inhibitor,,10 µM,24
O=C(Nc1cnn(-c2csc(C(=O)NC3COC3)c2)c1)Nc1c(F)cccc1Cl,inhibitor,,5 µM,69.8
Nc1nc(NC2CCCCC2)sc1C(=O)c1ccccc1,inhibitor,,10 µM,75
Cc1nn(CC(F)(F)F)cc1Nc1nccc(NCCCNC(=O)C2CCC2)n1,inhibitor,radiometric,1 µM,90
COc1cc(Nc2cnc(C#N)c(O[C@H](C)CN(C)C)n2)ncc1-c1cnn(C)c1,inhibitor,radiometric,10 µM,53
Oc1cccc(-c2nc(N3CCOCC3)c3oc4ncccc4c3n2)c1,inhibitor,,10 µM,95
Cc1sc(C(=O)NC2COC2)cc1-n1cc(NC(=O)Nc2c(F)cccc2Cl)cn1,inhibitor,,10 µM,96.4
O=C(NCCCNc1nc(Nc2cccc(CN3CCOCC3)c2)ncc1C1CC1)C1CCC1,inhibitor,radiometric,1 µM,5
COc1cc2ncnc(Nc3ccc(F)c(Cl)c3)c2cc1OCCCN1CCOCC1,,,0.5 µM,106
NS(=O)(=O)c1ccc(CNc2ccnc(Nc3cccc(NC(=O)N4CCCC4)c3)n2)cc1,inhibitor,radiometric,1 µM,53
CC(C)(O)[C@H]1CC[C@H](Nc2ccc3ncc(-c4cccc(C(F)(F)F)c4)n3n2)CC1,inhibitor,,1 µM,82.1
